This is an account of results in ChEMBL document CHEMBL4699460, “Integrating DNA-encoded chemical libraries with virtual combinatorial library screening: Optimizing a PARP10 inhibitor” (Bioorg Med Chem Lett, 2020).

Test [1] has as its target Protein mono-ADP-ribosyltransferase PARP14 (Homo sapiens) (UniProt Q460N5). In words: Inhibition of N-terminal His-GST tagged human PARP14 (1470 to 1801 residues) expressed in baculovirus infected Sf9 cells assessed as reduction in NAD+-dependent ADP ribosylation using histone as substrate at 1 uM incubated for 1 hr in presence of biotinylated NAD+ and activated DNA by chemiluminescence based microplate reader assay relative to control.

Test [2] has as its target T1, Protein mono-ADP-ribosyltransferase PARP10 (Homo sapiens) (UniProt Q53GL7).
T1 sequence (whole entry): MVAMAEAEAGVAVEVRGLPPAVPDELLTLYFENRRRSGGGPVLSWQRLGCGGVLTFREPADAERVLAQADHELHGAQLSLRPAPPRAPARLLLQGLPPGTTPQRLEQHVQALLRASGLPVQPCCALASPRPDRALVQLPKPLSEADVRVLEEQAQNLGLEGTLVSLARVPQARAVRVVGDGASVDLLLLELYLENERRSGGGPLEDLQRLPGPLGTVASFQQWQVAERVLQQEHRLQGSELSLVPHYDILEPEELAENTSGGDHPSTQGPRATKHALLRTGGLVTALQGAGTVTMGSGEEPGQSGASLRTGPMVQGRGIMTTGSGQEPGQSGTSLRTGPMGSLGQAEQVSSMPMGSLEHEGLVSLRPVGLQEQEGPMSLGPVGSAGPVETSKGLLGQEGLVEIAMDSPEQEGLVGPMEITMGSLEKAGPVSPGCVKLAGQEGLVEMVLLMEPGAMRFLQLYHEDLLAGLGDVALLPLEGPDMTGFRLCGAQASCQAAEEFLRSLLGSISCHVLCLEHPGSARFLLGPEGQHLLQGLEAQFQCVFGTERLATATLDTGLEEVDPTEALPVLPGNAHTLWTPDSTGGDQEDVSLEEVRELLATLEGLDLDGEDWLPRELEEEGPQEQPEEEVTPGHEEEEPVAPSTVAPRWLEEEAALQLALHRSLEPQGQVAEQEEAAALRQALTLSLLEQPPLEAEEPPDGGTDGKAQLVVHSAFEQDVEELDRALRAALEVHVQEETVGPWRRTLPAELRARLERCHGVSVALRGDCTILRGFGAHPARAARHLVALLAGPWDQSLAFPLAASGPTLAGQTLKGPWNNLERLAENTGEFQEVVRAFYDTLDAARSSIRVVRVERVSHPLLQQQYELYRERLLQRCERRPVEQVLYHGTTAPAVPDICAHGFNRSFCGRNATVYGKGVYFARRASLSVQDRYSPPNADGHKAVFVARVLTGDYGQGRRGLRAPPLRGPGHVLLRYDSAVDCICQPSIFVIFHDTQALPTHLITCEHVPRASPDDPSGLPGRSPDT
In words: Inhibition of N-terminal FLAG-tagged and C-terminal strep-tagged human PARP10 (805 to 1025 residues) expressed in baculovirus infected Sf9 cells assessed as reduction in NAD+-dependent ADP ribosylation using histone as substrate at 10 uM incubated for 1 hr in presence of biotinylated NAD+ and activated DNA by chemiluminescence based microplate reader assay relative to control.

In test [3] the target is T1, Protein mono-ADP-ribosyltransferase PARP10 (Homo sapiens). Description: Inhibition of N-terminal FLAG-tagged and C-terminal strep-tagged human PARP10 (805 to 1025 residues) expressed in baculovirus infected Sf9 cells assessed as reduction in NAD+-dependent ADP ribosylation using histone as substrate at 1 uM incubated for 1 hr in presence of biotinylated NAD+ and activated DNA by chemiluminescence based microplate reader assay.

Test [4] concerns the target Protein mono-ADP-ribosyltransferase PARP14 (Homo sapiens) (UniProt Q460N5). In words: Inhibition of N-terminal His-GST tagged human PARP14 (1470 to 1801 residues) expressed in baculovirus infected Sf9 cells assessed as reduction in NAD+-dependent ADP ribosylation using histone as substrate at 10 uM incubated for 1 hr in presence of biotinylated NAD+ and activated DNA by chemiluminescence based microplate reader assay relative to control.

Test [5] has as its target T2, Protein mono-ADP-ribosyltransferase PARP10 (Homo sapiens, UniProt Q53GL7).
T2 sequence (Q53GL7 whole entry): T1 sequence (whole entry)
In words: Inhibition of N-terminal FLAG-tagged and C-terminal strep-tagged human PARP10 (805 to 1025 residues) expressed in baculovirus infected Sf9 cells assessed as reduction in NAD+-dependent ADP ribosylation using histone as substrate incubated for 1 hr in presence of biotinylated NAD+ and activated DNA by chemiluminescence based microplate reader assay. The procedure, abridged: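 The IC50 was derived from a concentration-dependent inhibition curve for PARP10 in the histone ADP-ribosylation assay.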

Molecules are shown by their SMILES.

Chain of Protein mono-ADP-ribosyltransferase PARP14 (Homo sapiens) (Q460N5 whole entry, the tested form may be a part): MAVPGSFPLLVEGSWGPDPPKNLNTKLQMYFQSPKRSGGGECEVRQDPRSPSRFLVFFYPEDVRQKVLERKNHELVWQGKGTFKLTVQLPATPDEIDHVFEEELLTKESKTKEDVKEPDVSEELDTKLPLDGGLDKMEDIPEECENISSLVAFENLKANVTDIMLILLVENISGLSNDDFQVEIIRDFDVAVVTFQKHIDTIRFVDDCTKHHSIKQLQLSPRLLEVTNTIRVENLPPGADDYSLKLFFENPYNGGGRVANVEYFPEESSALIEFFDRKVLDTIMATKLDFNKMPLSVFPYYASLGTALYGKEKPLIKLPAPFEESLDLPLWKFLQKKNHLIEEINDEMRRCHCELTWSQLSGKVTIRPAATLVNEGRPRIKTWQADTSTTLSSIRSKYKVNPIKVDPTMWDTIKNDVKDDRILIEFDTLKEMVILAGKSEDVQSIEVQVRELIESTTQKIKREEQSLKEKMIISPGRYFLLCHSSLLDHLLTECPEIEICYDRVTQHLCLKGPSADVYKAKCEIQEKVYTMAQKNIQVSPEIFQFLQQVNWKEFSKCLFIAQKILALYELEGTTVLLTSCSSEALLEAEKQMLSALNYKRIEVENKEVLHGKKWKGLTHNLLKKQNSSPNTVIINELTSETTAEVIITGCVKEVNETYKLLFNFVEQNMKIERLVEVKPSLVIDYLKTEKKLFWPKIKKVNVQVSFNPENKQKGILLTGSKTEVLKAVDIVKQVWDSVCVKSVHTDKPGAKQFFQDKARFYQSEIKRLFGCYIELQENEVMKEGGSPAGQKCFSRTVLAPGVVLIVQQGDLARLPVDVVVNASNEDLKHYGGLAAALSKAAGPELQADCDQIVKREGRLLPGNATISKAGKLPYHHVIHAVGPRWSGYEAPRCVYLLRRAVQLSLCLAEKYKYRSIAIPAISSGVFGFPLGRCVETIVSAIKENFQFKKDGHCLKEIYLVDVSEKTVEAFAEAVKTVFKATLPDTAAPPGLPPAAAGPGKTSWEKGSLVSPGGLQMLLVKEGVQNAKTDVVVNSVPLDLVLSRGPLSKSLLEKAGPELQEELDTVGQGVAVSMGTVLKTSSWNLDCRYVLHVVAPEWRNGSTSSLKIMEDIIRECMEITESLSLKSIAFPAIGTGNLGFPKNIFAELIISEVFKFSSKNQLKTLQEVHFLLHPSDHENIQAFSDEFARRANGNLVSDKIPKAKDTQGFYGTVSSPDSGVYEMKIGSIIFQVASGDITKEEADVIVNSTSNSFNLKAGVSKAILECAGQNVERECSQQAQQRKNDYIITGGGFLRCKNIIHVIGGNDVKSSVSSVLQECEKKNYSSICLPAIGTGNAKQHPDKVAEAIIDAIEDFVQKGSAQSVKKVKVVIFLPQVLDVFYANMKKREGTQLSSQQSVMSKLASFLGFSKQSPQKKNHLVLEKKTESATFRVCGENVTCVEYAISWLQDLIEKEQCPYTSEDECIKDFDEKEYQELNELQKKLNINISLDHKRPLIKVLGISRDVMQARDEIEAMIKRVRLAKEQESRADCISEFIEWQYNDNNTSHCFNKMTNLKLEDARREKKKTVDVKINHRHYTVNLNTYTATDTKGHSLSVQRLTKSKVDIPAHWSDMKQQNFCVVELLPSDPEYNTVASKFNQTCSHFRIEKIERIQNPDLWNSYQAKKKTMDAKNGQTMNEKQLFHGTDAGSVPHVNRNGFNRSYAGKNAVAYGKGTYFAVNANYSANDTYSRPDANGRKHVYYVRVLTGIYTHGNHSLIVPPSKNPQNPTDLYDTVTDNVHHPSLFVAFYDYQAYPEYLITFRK

For the compound `O=C(CCc1nc2ccccc2[nH]c1=O)NCC(=O)N1CCN(C(=O)COc2cccc3c2CCCC3=O)CC1`, the inhibition was 2% in test [1], 10% in test [2] and 13% in test [3].

As for `O=C(COc1ccc2c(c1)C(=O)CCC2)NC1CCN(C(=O)CCc2nc3ccccc3[nH]c2=O)CC1`, the figures for the inhibition in test [1], in test [2] and in test [3] were 27%, 16% and 11%, respectively.

Regarding `O=C1CCCc2cc(C(=O)N3CCN(C(=O)CCc4nc5ccccc5[nH]c4=O)C[C@H]3CO)ccc21`, the inhibition in test [1] was found to be 0%; in test [2], 4%; in test [3], 13%.

`O=C1CCCc2cc(C(=O)N3C[C@@H]4C[C@H]3CN4C(=O)CCc3nc4ccccc4[nH]c3=O)ccc21`: the inhibition in test [1] worked out at 7%; in test [2], 12%; in test [3], 13%.

In the case of `O=C1CCCc2c(OCC(=O)N3CCN(C(=O)CCc4nc5ccccc5[nH]c4=O)C[C@@H]3CO)cccc21`, the inhibition in test [1] worked out at 12%; in test [2], 9%; in test [3] it was 15%.

`CC[C@H]1CN(C(=O)COc2cccc3c2CCCC3=O)CCN1C(=O)CCc1nc2ccccc2[nH]c1=O`: the values for the inhibition in test [1], in test [2] and in test [3] were 17%, 15% and 1%, respectively.

In the case of `O=C(NC[C@@H]1CCCN1C(=O)CCc1nc2ccccc2[nH]c1=O)c1ccc2c(c1)CCCC2=O`, the inhibition stood at 0% in test [1], 5% in test [4], 37% in test [2] and 0% in test [3].

As to `O=C(CCc1nc2ccccc2[nH]c1=O)NCC(=O)N1CCN(C(=O)Nc2ccc3c(c2)C(=O)CCC3)CC1`, the results for the inhibition in test [1], in test [2] and in test [3] were 0%, 46% and 17%, respectively. For the same compound, in test [5], the IC50 was 28 µM.

On to `O=C(COc1ccc2c(c1)CCCC2=O)NC[C@@H]1CCCN1C(=O)CCc1nc2ccccc2[nH]c1=O`, for which the inhibition in test [1] stood at 6%; in test [4] it was 10%; in test [2] it was 35%; in test [3], 0%.

The inhibition is the relative decrease from the control value, in per cent. The term IC50 denotes the concentration that inhibits the measured activity by half.
